Measurements published in ChEMBL document CHEMBL1147875, “Novel 1-oxyl-2-substitutedphenyl-4,4,5,5-tetramethylimidazolines: synthesis, selectively analgesic action, and QSAR analysis” (2007).

Tests used:
Format in all cases: functional
Mus musculus [1] = experiment: Analgesic activity in ICR mouse assessed as pain threshold variation at 0.13 mmol/kg, ip after 150 mins by tail flick test
Summary of the method: (§1)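 Male ICR mice (25 2 g), 12/12 light/dark cycle, 21 2 °C, acclimated one day. Single ip injection in 0.2 ml saline with 0.01 ml DMSO and 0.02 ml Tween 80. Tail-flick pain threshold measured before dosing (BPT) and at 30 min intervals for 150 min. PTV = (post-dose threshold − BPT)/BPT, averaged per animal. Saline controls; ANOVA, p < 0.05.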

Aorta [2] = experiment: Vasorelaxant activity in rat aortic strips assessed as inhibition of noradrenaline-induced vasoconstriction at 500 umol/l; design: scale not given: the % may be the effect or the level left
Aorta [3] = experiment: Vasorelaxant activity in rat aortic strips assessed as inhibition of noradrenaline-induced vasoconstriction at 20 umol/l; design: scale not given: the % may be the effect or the level left
Aorta [4] = experiment: Vasorelaxant activity in rat aortic strips assessed as inhibition of noradrenaline-induced vasoconstriction at 100 umol/l; design: scale not given: the % may be the effect or the level left
Mus musculus [5] = experiment: Analgesic activity in ICR mouse assessed as pain threshold variation at 0.13 mmol/kg, ip after 60 mins by tail flick test; summary of the method: as §1
Mus musculus [6] = experiment: Analgesic activity in ICR mouse assessed as pain threshold variation at 0.13 mmol/kg, ip after 90 mins by tail flick test; summary of the method: as §1
Mus musculus [7] = experiment: Effect on bleeding time in ICR mouse tail at 1.3 mmol/kg, ip after 60 mins
Summary of the method: (§2)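 Mice given 1.30 mmol/kg body weight. Tail bleeding time measured before dosing and at 5, 15, 30 and 60 min after dosing. Saline as vehicle control.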

Mus musculus [8] = experiment: Analgesic activity in ICR mouse assessed as pain threshold variation at 0.13 mmol/kg, ip after 120 mins by tail flick test; summary of the method: as §1
Mus musculus [9] = experiment: Analgesic activity in ICR mouse assessed as pain threshold variation at 0.13 mmol/kg, ip after 30 mins by tail flick test; summary of the method: as §1
Mus musculus [10] = experiment: Effect on bleeding time in ICR mouse tail at 1.3 mmol/kg, ip after 30 mins; summary of the method: as §2
Mus musculus [11] = experiment: Effect on bleeding time in ICR mouse tail at 1.3 mmol/kg, ip after 15 mins; summary of the method: as §2
Mus musculus [12] = experiment: Effect on bleeding time in ICR mouse tail at 1.3 mmol/kg, ip after 5 mins; summary of the method: as §2

| Compound | Activity (Mus musculus [1]) | Activity (Aorta [2]) [%] | Activity (Aorta [3]) [%] | Activity (Aorta [4]) [%] | Activity (Mus musculus [5]) | Activity (Mus musculus [6]) | TIME (Mus musculus [7]) [h] | Activity (Mus musculus [8]) | Activity (Mus musculus [9]) | TIME (Mus musculus [10]) [h] | TIME (Mus musculus [11]) [h] | TIME (Mus musculus [12]) [h] | Time (Mus musculus [7]) [s] | Time (Mus musculus [10]) [s] | Time (Mus musculus [11]) [s] | Time (Mus musculus [12]) [s] |
| --- | --- | --- | --- | --- | --- | --- | --- | --- | --- | --- | --- | --- | --- | --- | --- | --- |
| CC1(C)N=C(c2ccccc2O)N([O])C1(C)C | 62.2 | 20.3 | 6.01 | 13.4 | 45.4 | 64.2 | 0.0324 | 70.2 | 48.6 | 0.0325 | 0.0329 | 0.0324 |  |  |  |  |
| CC1(C)N=C(c2ccc(O)cc2)N([O])C1(C)C | 29.9 | 8.71 | 5.36 | 7.66 | 70.8 | 75.9 | 0.0327 | 55.5 | 55.7 | 0.0326 | 0.0325 | 0.0328 |  |  |  |  |
| CN(C)c1ccc(C2=NC(C)(C)C(C)(C)N2[O])cc1 | 27.9 | 40 | 8.02 | 26 | 35.5 | 36.2 | 0.0327 | 34.3 | 30.4 | 0.0329 | 0.033 | 0.0331 |  |  |  |  |
| CC1(C)N=C(c2ccc(Cl)cc2Cl)N([O])C1(C)C | 14.8 | 34.8 | 6.86 | 23 | 63.3 | 48.4 | 0.0327 | 30.5 | 39.6 | 0.0326 | 0.033 | 0.0329 |  |  |  |  |
| CC1(C)N=C(c2ccccc2[N+](=O)[O-])N([O])C1(C)C | 19.7 | 35.6 | 6.98 | 20.4 | 66.9 | 57.2 | 0.0324 | 23.4 | 38.4 | 0.0326 | 0.0327 | 0.0326 |  |  |  |  |
| COc1ccc(C2=NC(C)(C)C(C)(C)N2[O])cc1O | 59.8 | 16.6 | 5.36 | 11 | 48.2 | 48.4 | 0.0326 | 56.4 | 33.1 | 0.0328 | 0.0325 | 0.0326 |  |  |  |  |
| CC1(C)N=C(c2ccc([N+](=O)[O-])cc2)N([O])C1(C)C | 52.3 | 36.5 | 7.36 | 24.4 | 60.5 | 58 | 0.033 | 35.9 | 56.5 | 0.0329 | 0.0331 | 0.0332 |  |  |  |  |
| Cc1ccc(C2=NC(C)(C)C(C)(C)N2[O])cc1 | 25.5 | 31.8 | 7 | 20 | 53.6 | 43.7 | 0.0328 | 35.2 | 40.2 | 0.0328 | 0.0324 | 0.0327 |  |  |  |  |
| CC1(C)N=C(c2ccccc2)N(O)C1(C)C | 33.48 | 17.25 | 5.44 | 11.04 | 36.99 | 34 |  | 32.14 | 40.6 |  |  |  | 118.2 | 119.3 | 117.4 | 118.2 |
| CC1(C)N=C(c2ccc(Cl)c(Cl)c2)N([O])C1(C)C | 27 | 34.4 | 6.74 | 22.7 | 72.8 | 55.7 | 0.033 | 28.8 | 50.6 | 0.0331 | 0.0331 | 0.0334 |  |  |  |  |
| CC1(C)N=C(c2ccc(Br)cc2)N([O])C1(C)C | 76.5 | 34.8 | 6.89 | 23 | 35.6 | 59.8 | 0.0326 | 60 | 41.3 | 0.0324 | 0.0326 | 0.0324 |  |  |  |  |
| CC1(C)N=C(c2cccc([N+](=O)[O-])c2)N([O])C1(C)C | 41.8 | 34.3 | 6.72 | 22.1 | 66.4 | 47.4 | 0.0328 | 43.5 | 49.8 | 0.0327 | 0.0324 | 0.0329 |  |  |  |  |
| CC1(C)N=C(c2ccc(Cl)cc2)N([O])C1(C)C | 84.5 | 36.6 | 7.19 | 23.8 | 66.3 | 61.7 | 0.0326 | 50.8 | 59.3 | 0.0328 | 0.0326 | 0.0331 |  |  |  |  |
| COc1ccc(C2=NC(C)(C)C(C)(C)N2[O])cc1OC | 55.6 | 33.7 | 6.66 | 22.3 | 60.2 | 59.5 | 0.0335 | 78.4 | 44.9 | 0.0332 | 0.033 | 0.0329 |  |  |  |  |
| COc1cc(C2=NC(C)(C)C(C)(C)N2[O])ccc1O | 40.9 | 6.55 | 5.98 | 6.09 | 42.9 | 66.3 | 0.0329 | 43.2 | 54.2 | 0.0327 | 0.0323 | 0.0327 |  |  |  |  |
| COc1ccc(C2=NC(C)(C)C(C)(C)N2[O])c(OC)c1 | 32.4 | 37.1 | 7.33 | 24 | 59.7 | 62.5 | 0.0328 | 71.2 | 42 | 0.0327 | 0.0324 | 0.0331 |  |  |  |  |
| CC1(C)N=C(c2ccc3c(c2)OCO3)N([O])C1(C)C | 25.4 | 37.4 | 8.1 | 24.5 | 65 | 74 | 0.0324 | 58.3 | 52.8 | 0.0328 | 0.0324 | 0.0326 |  |  |  |  |
